Values after ≈ are worked out from the molar mass of the structure shown.
What was measured:
[1] = test system: Plasmodium falciparum; test: Parasite viability index for Plasmodium falciparum Indochina W2 by [3H]hypoxanthine uptake; type: functional, organism-based
[2] = test system: Plasmodium falciparum; test: Inhibition of Plasmodium falciparum D6 (Sierra Leone) by [3H]hypoxanthine uptake; type: functional, organism-based
[3] = Potency to inhibit African Sierra Leone(D-6) clone relative to artemisinin.; type: functional
Procedure, shortened: (§1)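 Ratio of artemisinin IC50 to test-compound IC50, both measured in the same [3H]hypoxanthine microdilution assay against the named clone. Parasites were at 0.5% parasitemia and 1% hematocrit, exposed for 24 h at 37 °C under low oxygen, then labelled for 18–20 h. IC50s came from a four-parameter logistic fit of duplicate wells.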

[4] = Potency to inhibit Indochina(W-2) clone relative to artemisinin.; type: functional; procedure, shortened: as §1

## CO[C@H]1O[C@]2(C)CC[C@H]3CCC[C@@H](CCOC(=O)c4ccc(C(=O)OCCN(C)C)cc4)[C@]31OO2
[1]
  IC50: 3.3 ng/mL (≈ 6.71 nM)
[2]
  IC50: 12.6 ng/mL (≈ 25.6 nM)
[3]
  Relative potency: 0.3
[4]
  Relative potency: 0.4

## C=CCOCC[C@@H]1CCC[C@@H]2CC[C@]3(C)OO[C@]21[C@@H](OC)O3
[1]
  IC50: 0.6 ng/mL (≈ 1.92 nM)
[2]
  IC50: 5.5 ng/mL (≈ 17.6 nM)
[3]
  Relative potency: 0.7
[4]
  Relative potency: 2.3

## CO[C@H]1O[C@]2(C)CC[C@H]3CCC[C@@H](CCOC(=O)N(C)C)[C@]31OO2
[1]
  IC50: 0.8 ng/mL (≈ 2.33 nM)
[2]
  IC50: 2.9 ng/mL (≈ 8.44 nM)
[3]
  Relative potency: 1.3
[4]
  Relative potency: 1.8

## CO[C@H]1O[C@]2(C)CC[C@H]3CCC[C@@H](CCOCc4c(C)noc4C)[C@]31OO2
[1]
  IC50: 0.5 ng/mL (≈ 1.31 nM)
[2]
  IC50: 7.6 ng/mL (≈ 19.9 nM)
[3]
  Relative potency: 0.5
[4]
  Relative potency: 2.8

## CO[C@H]1O[C@]2(C)CC[C@H]3CCC[C@@H](CCOS(=O)(=O)c4cccc5c(N(C)C)cccc45)[C@]31OO2
[1]
  IC50: 1.2 ng/mL (≈ 2.37 nM)
[2]
  IC50: 16.3 ng/mL (≈ 32.2 nM)
[3]
  Relative potency: 0.2
[4]
  Relative potency: 1.2

## COC(=O)c1ccccc1S(=O)(=O)OCC[C@@H]1CCC[C@@H]2CC[C@]3(C)OO[C@]21[C@@H](OC)O3
[1]
  IC50: 13.2 ng/mL (≈ 28.1 nM)
[2]
  IC50: 11.3 ng/mL (≈ 24 nM)
[3]
  Relative potency: 0.3
[4]
  Relative potency: 0.1

## CO[C@H]1O[C@]2(C)CC[C@H]3CCC[C@@H](CCOCc4ccccc4)[C@]31OO2
[1]
  IC50: 0.4 ng/mL (≈ 1.1 nM)
[2]
  IC50: 5.4 ng/mL (≈ 14.9 nM)
[3]
  Relative potency: 0.7
[4]
  Relative potency: 3.5

## CO[C@H]1O[C@]2(C)CC[C@H]3CCC[C@@H](CCOC(=O)CNC(=O)OC(C)(C)C)[C@]31OO2
[1]
  IC50: 2.5 ng/mL (≈ 5.82 nM)
[2]
  IC50: 3.5 ng/mL (≈ 8.15 nM)
[3]
  Relative potency: 1.1
[4]
  Relative potency: 0.6

## CO[C@H]1O[C@]2(C)CC[C@H]3CCC[C@@H](CCOC(=O)c4ccccc4)[C@]31OO2
[1]
  IC50: 8.2 ng/mL (≈ 21.8 nM)
[2]
  IC50: 29.5 ng/mL (≈ 78.4 nM)
[3]
  Relative potency: 0.1
[4]
  Relative potency: 0.2

## CCN(CC)C(=O)c1ccc(C(=O)OCC[C@@H]2CCC[C@@H]3CC[C@]4(C)OO[C@]32[C@@H](OC)O4)cc1
[1]
  IC50: < 1.4 ng/mL
[2]
  IC50: < 1.4 ng/mL
[3]
  Relative potency: > 2.8
[4]
  Relative potency: > 1

## C[C@@H]1CC[C@H]2[C@@H](C)C(=O)O[C@@H]3O[C@@]4(C)CC[C@@H]1[C@]32OO4 [ARTEMISININ]
[1]
  IC50: 1.4 ng/mL (≈ 4.96 nM)
[2]
  IC50: 3.9 ng/mL (≈ 13.8 nM)
[3]
  Relative potency: 1
[4]
  Relative potency: 1

## COCC[C@@H]1CCC[C@@H]2CC[C@]3(C)OO[C@]21[C@@H](OC)O3
[1]
  IC50: 3.7 ng/mL (≈ 12.9 nM)
[2]
  IC50: 10.7 ng/mL (≈ 37.4 nM)
[3]
  Relative potency: 0.4
[4]
  Relative potency: 0.4

## CCN(CC)C(=O)OCC[C@@H]1CCC[C@@H]2CC[C@]3(C)OO[C@]21[C@@H](OC)O3
[1]
  IC50: < 0.4 ng/mL
[2]
  IC50: 1.7 ng/mL (≈ 4.58 nM)
[3]
  Relative potency: 2.3
[4]
  Relative potency: > 3.5

## COC(=O)c1ccc(C(=O)OCC[C@@H]2CCC[C@@H]3CC[C@]4(C)OO[C@]32[C@@H](OC)O4)cc1
[1]
  IC50: < 1.2 ng/mL
[2]
  IC50: > 1.2 ng/mL
[3]
  Relative potency: > 3.3
[4]
  Relative potency: > 1.2

## CO[C@H]1O[C@]2(C)CC[C@H]3CCC[C@@H](CCOC(=O)N(c4ccccc4)c4ccccc4)[C@]31OO2
[1]
  IC50: < 0.2 ng/mL
[2]
  IC50: 0.9 ng/mL (≈ 1.92 nM)
[3]
  Relative potency: 4.3
[4]
  Relative potency: > 7

## CO[C@H]1O[C@]2(C)CC[C@H]3CCC[C@@H](CCOS(=O)(=O)c4ccc(C)cc4)[C@]31OO2
[1]
  IC50: 1.9 ng/mL (≈ 4.45 nM)
[2]
  IC50: 5.6 ng/mL (≈ 13.1 nM)
[3]
  Relative potency: 0.7
[4]
  Relative potency: 0.7

## CO[C@H]1O[C@]2(C)CC[C@H]3CCC[C@@H](CCOC(=O)c4ccc(C(=O)O)cc4)[C@]31OO2
[1]
  IC50: 15.7 ng/mL (≈ 37.3 nM)
[2]
  IC50: 63.3 ng/mL (≈ 151 nM)
[3]
  Relative potency: 0.1
[4]
  Relative potency: 0.1

## CCOP(=O)(OCC)OCC[C@@H]1CCC[C@@H]2CC[C@]3(C)OO[C@]21[C@@H](OC)O3
[1]
  IC50: < 0.9 ng/mL
[2]
  IC50: 1.1 ng/mL (≈ 2.69 nM)
[3]
  Relative potency: 3.5
[4]
  Relative potency: > 1.6

From ChEMBL document CHEMBL1125468, “Extraordinarily potent antimalarial compounds: new, structurally simple, easily synthesized, tricyclic 1,2,4-trioxanes” (J Med Chem, 1992)
